Test results from ChEMBL document CHEMBL1126065, “Synthesis and antiallergic activity of 11-(aminoalkylidene)-6,11-dihydrodibenz[b,e]oxepin derivatives” (J Med Chem, 1992).

Key:
Rattus norvegicus [1] = assay: The compound was tested in vivo for inhibitory effect on 48-h homologous passive cutaneous anaphylaxis (PCA) in rats administered perorally; type: functional; details: po
Method in brief: (§1)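 Male Wistar rats, three per group, received intradermal anti-ovalbumin rat IgE serum (0.05 mL, 1:8 in saline) at two dorsal sites. After 48 h they were challenged iv with 1 mg ovalbumin plus 5 mg Evans blue. Compound was given orally 1 h before challenge. […] ED50 came from responders (>50% inhibition).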

[2] = molecular target: T1, Muscarinic acetylcholine receptor M1 (Rattus norvegicus) (UniProt P08482); assay: Binding affinity for Muscarinic acetylcholine receptor M1 from rat striatum, using [3H]quinuclidinyl benzilate as radioligand at 10 uM.
T1 sequence (whole entry): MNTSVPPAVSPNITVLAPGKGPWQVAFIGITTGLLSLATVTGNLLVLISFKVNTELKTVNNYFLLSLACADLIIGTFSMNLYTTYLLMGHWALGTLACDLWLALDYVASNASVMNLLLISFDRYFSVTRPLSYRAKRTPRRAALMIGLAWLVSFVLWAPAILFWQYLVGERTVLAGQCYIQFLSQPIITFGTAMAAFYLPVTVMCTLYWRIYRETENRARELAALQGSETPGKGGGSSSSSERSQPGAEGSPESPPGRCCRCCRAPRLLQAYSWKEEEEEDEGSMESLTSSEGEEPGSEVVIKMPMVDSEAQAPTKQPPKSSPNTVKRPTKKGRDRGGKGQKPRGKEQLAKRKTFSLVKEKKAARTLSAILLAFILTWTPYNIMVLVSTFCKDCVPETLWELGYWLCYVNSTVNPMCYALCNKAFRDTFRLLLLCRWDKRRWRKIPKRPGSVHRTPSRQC
Method in brief: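 Rat striatum was homogenized in water and diluted to 200 volumes in 50 mM Na/K phosphate, pH 7.4. Nonspecific binding was defined with 1 μM unlabeled dexetimide. Bound ligand was collected by GF/B filtration with three ice-cold buffer washes and counted by scintillation.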

Histamine H1 receptor [3] = molecular target: T2, Histamine H1 receptor (Cavia porcellus, UniProt P31389); assay: (§2) The compound was tested in vitro for binding affinity against histamine H1 receptor from guinea pig cerebellum, using [3H]pyrilamine as radioligand at 0.1 uM; type: tissue-based
Method in brief: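 Male Hartley guinea-pig cerebellum membranes (washed twice, 35000–35500g) in 50 mM Na/K phosphate, pH 7.5. Nonspecific binding was set with 1 μM astemizole. Bound ligand was collected by GF/C filtration with three ice-cold washes and counted by liquid scintillation.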

Cavia porcellus = assay: The compound was tested in vivo for the inhibition of IgG1-mediated bronchoconstriction in guinea pig at 0.03 mg/kg administered perorally; type: functional; details: route oral; for ED50: read-out: ID50 (the source's name)
Method in brief: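 Male Hartley guinea pigs, 8–12 per group, were passively sensitized ip with 1 mL IgG-like anti-ovalbumin antiserum. After 24 h they were urethane-anesthetized, ventilated and given gallamine. Compound was given orally 1 h before ovalbumin challenge (5 mg/kg iv). Konzett–Rössler overflow was read as % inhibition versus controls at 5 min after challenge.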

Rattus norvegicus [4] = assay: The compound at 1 mg/kg was tested in vivo for inhibitory effect on 48-h homologous passive cutaneous anaphylaxis (PCA) in rats administered perorally
Histamine H1 receptor [5] = molecular target: T2, Histamine H1 receptor; assay: Binding affinity for histamine H1 receptor from guinea pig cerebellum, using [3H]pyrilamine as radioligand at 0.1 uM; type: tissue-based
Method in brief: (§3)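 Male Hartley guinea-pig cerebellum membranes (washed twice, 35000–35500g) in 50 mM Na/K phosphate, pH 7.5. Tissue (10 mg wet weight) was incubated with 3.8 nM [3H]pyrilamine and 0.1 μM drug for 30 min at 25 °C. Nonspecific binding was set with 1 μM astemizole. Bound ligand was collected by GF/C filtration with three ice-cold washes and counted by liquid scintillation.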

[6] = molecular target: T1, Muscarinic acetylcholine receptor M1 (Rattus norvegicus); assay: The compound was tested in vitro for binding affinity against muscarinic acetylcholine Muscarinic acetylcholine receptor M1 from rat striatum, using [3H]quinuclidinyl benzilate as radioligand at 10 uM.
Method in brief: (§4)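 Rat striatum was homogenized in water and diluted to 200 volumes in 50 mM Na/K phosphate, pH 7.4. Tissue (5 mg wet weight) was incubated with 1.26 nM [3H]quinuclidinyl benzilate for 60 min at 37 °C. Nonspecific binding was defined with 1 μM unlabeled dexetimide. Bound ligand was collected by GF/B filtration with three ice-cold buffer washes and counted by scintillation.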

Rattus norvegicus [7] = assay: The compound at 10 uM was tested in vivo for inhibitory effect on 48-h homologous passive cutaneous anaphylaxis (PCA) in rats administered perorally; type: functional; details: in the assay text read “at 10 mg/kg” for “at 10 uM”; method in brief: as §1
Rattus norvegicus [8] = assay: The compound at 1 uM was tested in vivo for inhibitory effect on 48-h homologous passive cutaneous anaphylaxis (PCA) in rats administered perorally; type: functional; details: in the assay text read “at 1 mg/kg” for “at 1 uM”; method in brief: as §1
[9] = molecular target: Histamine H1 receptor (Cavia porcellus) (UniProt P31389); assay: as §2; type: tissue-based; method in brief: as §3
[10] = molecular target: T1, Muscarinic acetylcholine receptor M1 (Rattus norvegicus); assay: The compound was tested in vitro for binding affinity Muscarinic acetylcholine receptor M1 from rat striatum, using [3H]quinuclidinyl benzilate as radioligand at 10 uM.; method in brief: as §4

Chain of Histamine H1 receptor (Cavia porcellus) (P31389 whole entry): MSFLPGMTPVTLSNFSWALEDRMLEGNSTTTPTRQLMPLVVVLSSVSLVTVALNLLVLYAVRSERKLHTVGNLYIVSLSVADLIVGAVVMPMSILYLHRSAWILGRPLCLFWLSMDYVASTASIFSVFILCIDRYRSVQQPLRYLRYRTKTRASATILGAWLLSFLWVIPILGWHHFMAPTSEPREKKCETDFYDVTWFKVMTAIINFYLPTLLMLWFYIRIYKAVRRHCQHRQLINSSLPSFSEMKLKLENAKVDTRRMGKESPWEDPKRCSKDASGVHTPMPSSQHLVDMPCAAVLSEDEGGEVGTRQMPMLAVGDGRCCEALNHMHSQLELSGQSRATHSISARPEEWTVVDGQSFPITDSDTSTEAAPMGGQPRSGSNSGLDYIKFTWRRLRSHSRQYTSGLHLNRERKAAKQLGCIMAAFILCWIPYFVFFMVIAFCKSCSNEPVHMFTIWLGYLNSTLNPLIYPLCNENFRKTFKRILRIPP
T2 sequence (P31389 whole entry): as above

Structure (SMILES) | ED50 (Rattus norvegicus [1]) [mg/kg] | inhibition [2] [%] | inhibition in vivo at 0.03 mg/kg (Cavia porcellus) [%] | Ki (Histamine H1 receptor [5]) [nM] | ED50 (Cavia porcellus) [mg/kg] | also measured
CN(C)CCC/C=C1/c2ccccc2COc2ccc(C(=O)O)cc21 | 1.2 | 2 | 11 |  |  | Ki (Histamine H1 receptor [3]): 5.8 nM
CN(C)C/C=C1\c2ccccc2COc2ccc(C(=O)O)cc21.O=C(O)/C=C/C(=O)O |  | -2 | 28 | 12 |  | Inhibition (Rattus norvegicus [4]): 19%
CN(C)CCSC1c2ccccc2COc2ccc(C(=O)O)cc21.Cl (configuration not stated) | 0.92 |  |  | 14 | 0.029 | inhibition [6]: 7%
CN(C)CC/C=C1/c2ccccc2COc2ccc(C(=O)O)cc21 | 0.25 | 1 |  | 20 | 0.053 | 
O=C(O)/C=C/C(=O)O.O=C(O)c1ccc2c(c1)/C(=C\CCN1CCCC1)c1ccccc1CO2 |  | 3 | 8.7 | 5 |  | Inhibition (Rattus norvegicus [7]): 53%
CN(C)CC/C=C1\c2ccccc2COc2ccc(CCO)cc21 | 0.14 | 72 |  | 0.48 | 0.0059 | 
CN(C)CC/C=C1/c2ccccc2COc2cc(C(=O)O)ccc21 |  | -1 |  | 24 |  | Inhibition (Rattus norvegicus [4]): 19%
Cc1ccc2c(c1)/C(=C/CCN(C)C)c1ccccc1CO2.O=C(O)/C=C/C(=O)O |  |  |  | 0.13 |  | Inhibition (Rattus norvegicus [8]): 20%
CN(C)CC/C=C1\c2ccccc2COc2ccc(CC(=O)O)cc21 | 0.021 | -1 |  | 5.2 | 0.0041 | 
CN(C)CC/C=C1\c2ccccc2COc2ccc(C(=O)O)cc21.O=C(O)/C=C/C(=O)O | 0.74 | 5 |  | 4.2 | 0.021 | 
CN(C)CC/C=C1/c2ccccc2COc2ccc(/C=C/C(=O)O)cc21.O=C(O)/C=C/C(=O)O | 1 | -1 | 1.1 | 29 |  | 
CN(C)CC/C=C(/c1ccccc1)c1cccc(C(=O)O)c1 |  | 4 |  |  |  | inhibition [9]: 10%
CN(C)C/C=C1\c2ccccc2COc2ccc(CC(=O)O)cc21 | 0.077 |  |  |  | 0.018 | Ki (Histamine H1 receptor [3]): 11 nM; inhibition [10]: 1%
O=C(O)/C=C/C(=O)O.O=C(O)c1ccc2c(c1)/C(=C/CN1CCSCC1)c1ccccc1CO2 |  |  |  |  |  | inhibition [6]: 3%; Inhibition (Rattus norvegicus [7]): 24%; inhibition [9]: 30%
CN(C)CC/C=C1/c2ccccc2COc2ccc(CCC(=O)O)cc21 | 0.32 |  |  |  | 0.015 | Ki (Histamine H1 receptor [3]): 15 nM; inhibition [10]: 2%
O=C(O)c1ccc2c(c1)/C(=C\CCN1CCSCC1)c1ccccc1CO2 |  | 27 | 27 | 7.6 |  | Inhibition (Rattus norvegicus [8]): 60%
CC(C)O.O=C(O)c1ccc2c(c1)/C(=C\CCN1CCOCC1)c1ccccc1CO2 |  |  | -1 |  |  | inhibition [6]: -2%; Inhibition (Rattus norvegicus [8]): 74%; inhibition [9]: 24%
CN1CCN(C/C=C2\c3ccccc3COc3ccc(C(=O)O)cc32)CC1.O=C(O)/C=C/C(=O)O |  |  |  |  |  | inhibition [6]: 2%; Inhibition (Rattus norvegicus [4]): 10%; inhibition [9]: 0%
O=C(O)/C=C/C(=O)O.O=C(O)c1ccc2c(c1)/C(=C/CN1CCOCC1)c1ccccc1CO2 |  |  |  |  |  | inhibition [6]: 2%; Inhibition (Rattus norvegicus [4]): 12%; inhibition [9]: 19%
CN(C)CC/C=C1/c2ccccc2COc2ccc(CC(=O)O)cc21.Cl [OLOPATADINE HYDROCHLORIDE] | 0.049 | 3 |  | 16 | 0.03 | 
CN(C)CCC/C=C1\c2ccccc2COc2ccc(C(=O)O)cc21 | 1.2 | 12 | 1.4 | 6.3 |  | 
CCN(CC)CC/C=C1/c2ccccc2COc2ccc(C(=O)O)cc21.O=C(O)/C=C/C(=O)O | 0.12 | 3 | 19 | 10 |  | 
CN(C)CCC/C=C1/c2ccccc2COc2ccc(CC(=O)O)cc21 |  | 2 | 60 | 4.6 |  | Inhibition (Rattus norvegicus [8]): 55%
CN(C)CC/C=C1\c2ccccc2COc2ccc(CCC(=O)O)cc21 | 0.26 | 5 |  | 4.2 | 0.0064 | 
CN(C)CC/C=C1/c2ccccc2COc2ccc(CCO)cc21 | 0.12 | 80 |  |  |  | Ki (Histamine H1 receptor [3]): 0.63 nM
CN1CCN(C/C=C2\c3ccccc3COc3ccc(CC(=O)O)cc32)CC1.O=C(O)/C=C/C(=O)O |  |  |  |  |  | inhibition [6]: 3%; Inhibition (Rattus norvegicus [8]): 44%; inhibition [9]: 29%
CN1CCC(=C2c3ccccc3CC(=O)c3sccc32)CC1 [KETOTIFEN] | 4.8 | 55 |  |  | 0.009 | 
